Legend:
Conditions in all cases: stereoisomer not certain
OR10G2 (Homo sapiens) = target: T1, OR10G2 (Homo sapiens) (UniProt Q8NGC3)
T1 sequence (whole entry): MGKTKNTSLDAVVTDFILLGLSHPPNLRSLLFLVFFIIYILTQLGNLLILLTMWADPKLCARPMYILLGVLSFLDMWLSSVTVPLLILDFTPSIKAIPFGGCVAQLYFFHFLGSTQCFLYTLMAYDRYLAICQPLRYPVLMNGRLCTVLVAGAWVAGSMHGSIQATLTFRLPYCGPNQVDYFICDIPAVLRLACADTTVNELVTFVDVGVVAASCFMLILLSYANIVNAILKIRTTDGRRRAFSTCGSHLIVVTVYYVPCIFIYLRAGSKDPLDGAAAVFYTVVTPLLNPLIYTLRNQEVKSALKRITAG
In short: (§1)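 Transient luciferase assays in mammalian cell lines were common, though methods varied by source. The values come from published papers and their supplementary material, with extra details from the original authors when needed. Responsive refers to a measured signal the original authors judged statistically different from baseline, and non-responsive (inactive) to the remainder.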

OR10G3 (Homo sapiens) = target: T2, OR10G3 (Homo sapiens) (UniProt Q8NGC4)
T2 sequence (whole entry): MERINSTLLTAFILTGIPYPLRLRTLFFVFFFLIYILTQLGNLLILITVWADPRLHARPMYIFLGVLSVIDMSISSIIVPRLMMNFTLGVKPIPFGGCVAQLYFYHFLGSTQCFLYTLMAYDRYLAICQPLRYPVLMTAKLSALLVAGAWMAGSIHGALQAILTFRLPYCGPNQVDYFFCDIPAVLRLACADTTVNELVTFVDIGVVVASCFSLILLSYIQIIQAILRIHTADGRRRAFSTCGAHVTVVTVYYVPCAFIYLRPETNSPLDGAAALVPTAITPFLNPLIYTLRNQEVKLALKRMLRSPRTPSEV
In short: as §1

OR10G4 (Homo sapiens) = target: T3, OR10G4 (Homo sapiens) (UniProt Q8NGN3)
T3 sequence (whole entry): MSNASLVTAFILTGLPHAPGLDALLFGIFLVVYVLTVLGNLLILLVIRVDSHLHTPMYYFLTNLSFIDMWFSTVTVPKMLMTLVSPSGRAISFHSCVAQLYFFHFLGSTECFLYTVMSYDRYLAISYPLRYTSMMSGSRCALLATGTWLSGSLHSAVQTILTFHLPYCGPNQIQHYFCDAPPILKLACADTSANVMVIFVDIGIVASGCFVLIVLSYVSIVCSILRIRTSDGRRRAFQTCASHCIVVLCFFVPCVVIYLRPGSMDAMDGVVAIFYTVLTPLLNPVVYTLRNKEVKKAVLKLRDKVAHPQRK
In short: as §1

OR10G6 (Homo sapiens) = target: T4, OR10G6 (Homo sapiens) (UniProt Q8NH81)
T4 sequence (whole entry): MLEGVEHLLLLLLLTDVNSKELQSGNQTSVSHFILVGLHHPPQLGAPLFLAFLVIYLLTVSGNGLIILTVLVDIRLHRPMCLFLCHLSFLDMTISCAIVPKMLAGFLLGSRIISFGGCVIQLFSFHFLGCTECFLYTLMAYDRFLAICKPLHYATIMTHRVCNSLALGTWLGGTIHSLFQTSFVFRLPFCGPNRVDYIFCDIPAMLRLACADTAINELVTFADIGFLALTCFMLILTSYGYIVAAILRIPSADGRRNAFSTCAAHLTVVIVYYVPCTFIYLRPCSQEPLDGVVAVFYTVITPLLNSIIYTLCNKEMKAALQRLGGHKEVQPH
In short: as §1

OR10G7 (Homo sapiens) = target: T5, OR10G7 (Homo sapiens) (UniProt Q8NGN6)
T5 sequence (whole entry): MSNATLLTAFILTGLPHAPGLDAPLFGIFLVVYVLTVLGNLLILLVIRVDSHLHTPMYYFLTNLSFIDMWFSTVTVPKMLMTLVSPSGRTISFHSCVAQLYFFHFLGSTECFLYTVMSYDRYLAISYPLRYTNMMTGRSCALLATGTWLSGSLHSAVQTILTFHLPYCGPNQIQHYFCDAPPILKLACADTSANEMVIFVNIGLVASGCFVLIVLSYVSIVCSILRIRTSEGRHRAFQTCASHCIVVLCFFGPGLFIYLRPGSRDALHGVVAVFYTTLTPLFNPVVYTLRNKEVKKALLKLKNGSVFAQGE
In short: as §1

OR10G8 (Homo sapiens) = target: T6, OR10G8 (Homo sapiens) (UniProt Q8NGN5)
T6 sequence (whole entry): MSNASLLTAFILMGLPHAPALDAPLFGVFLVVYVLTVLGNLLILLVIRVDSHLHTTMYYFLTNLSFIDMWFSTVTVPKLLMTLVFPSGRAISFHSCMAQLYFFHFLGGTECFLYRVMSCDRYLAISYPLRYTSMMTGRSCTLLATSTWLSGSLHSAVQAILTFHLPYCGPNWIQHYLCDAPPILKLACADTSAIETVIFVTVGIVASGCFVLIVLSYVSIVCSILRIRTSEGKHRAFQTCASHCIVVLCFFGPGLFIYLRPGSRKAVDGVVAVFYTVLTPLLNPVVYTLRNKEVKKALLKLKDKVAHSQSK
In short: as §1

OR10G9 (Homo sapiens) = target: T7, OR10G9 (Homo sapiens) (UniProt Q8NGN4)
T7 sequence (whole entry): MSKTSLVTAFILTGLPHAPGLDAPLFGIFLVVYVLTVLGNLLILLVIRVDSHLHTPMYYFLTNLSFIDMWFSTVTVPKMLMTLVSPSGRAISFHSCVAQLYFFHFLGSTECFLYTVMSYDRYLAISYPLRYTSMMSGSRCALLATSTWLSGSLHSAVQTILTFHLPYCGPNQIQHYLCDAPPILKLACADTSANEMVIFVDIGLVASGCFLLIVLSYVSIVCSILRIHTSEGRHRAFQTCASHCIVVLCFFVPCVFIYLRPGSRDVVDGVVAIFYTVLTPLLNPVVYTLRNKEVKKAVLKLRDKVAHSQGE
In short: as §1

OR10H1 (Homo sapiens) = target: T8, OR10H1 (Homo sapiens) (UniProt Q9Y4A9)
T8 sequence (whole entry): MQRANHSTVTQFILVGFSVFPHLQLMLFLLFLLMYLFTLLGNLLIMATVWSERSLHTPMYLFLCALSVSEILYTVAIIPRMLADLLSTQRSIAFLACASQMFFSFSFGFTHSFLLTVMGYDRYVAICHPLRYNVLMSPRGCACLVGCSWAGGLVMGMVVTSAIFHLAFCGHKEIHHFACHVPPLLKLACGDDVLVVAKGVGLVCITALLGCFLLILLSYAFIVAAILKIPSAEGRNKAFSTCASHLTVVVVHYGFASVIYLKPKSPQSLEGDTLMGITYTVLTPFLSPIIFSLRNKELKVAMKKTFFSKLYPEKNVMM
In short: as §1

OR10H2 (Homo sapiens) = target: T9, OR10H2 (Homo sapiens) (UniProt O60403)
T9 sequence (whole entry): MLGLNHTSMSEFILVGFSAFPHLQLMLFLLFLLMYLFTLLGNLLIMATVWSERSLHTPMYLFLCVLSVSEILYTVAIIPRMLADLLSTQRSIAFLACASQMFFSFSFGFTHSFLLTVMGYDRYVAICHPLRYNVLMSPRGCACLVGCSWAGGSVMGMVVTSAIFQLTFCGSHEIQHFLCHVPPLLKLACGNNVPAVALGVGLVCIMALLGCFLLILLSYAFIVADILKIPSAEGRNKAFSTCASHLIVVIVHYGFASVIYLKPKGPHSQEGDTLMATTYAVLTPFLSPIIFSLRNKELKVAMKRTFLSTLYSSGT
In short: as §1

OR10H3 (Homo sapiens) = target: T10, OR10H3 (Homo sapiens) (UniProt O60404)
T10 sequence (whole entry): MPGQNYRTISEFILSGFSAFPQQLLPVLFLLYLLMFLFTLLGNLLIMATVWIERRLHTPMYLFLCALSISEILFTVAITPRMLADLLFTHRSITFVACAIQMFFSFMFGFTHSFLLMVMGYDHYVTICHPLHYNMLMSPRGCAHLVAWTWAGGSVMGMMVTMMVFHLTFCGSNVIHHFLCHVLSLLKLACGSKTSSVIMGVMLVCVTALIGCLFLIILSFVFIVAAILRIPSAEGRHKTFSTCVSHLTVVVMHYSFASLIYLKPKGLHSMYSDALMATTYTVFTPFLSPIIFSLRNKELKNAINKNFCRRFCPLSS
In short: as §1

Measured: odorant receptor agonist call;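 note: active if original authors judged signal statistically different from baseline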

CC1=NC(C)C(C)S1 (stereo not given)
inactive: OR10G2 (Homo sapiens) | OR10G3 (Homo sapiens) | OR10G4 (Homo sapiens) | OR10G6 (Homo sapiens) | OR10G7 (Homo sapiens) | OR10G8 (Homo sapiens) | OR10G9 (Homo sapiens) | OR10H1 (Homo sapiens) | OR10H2 (Homo sapiens) | OR10H3 (Homo sapiens)

— the M2OR odorant receptor database
